ChEMBL document CHEMBL3244213, “Synthesis of angiotensin II antagonists by incorporating alpha-methylalanine or O-methylthreonine residues in angiotension II analogues” (J Med Chem, 1977)
The source made the active and inactive calls. No cut-off for these calls is given here. Non-standard residues stand in square brackets, D forms with d. Residues, ends and D or L forms follow the SMILES beside them. Sar = CNCC(=O)O

What was measured:
[1] = Retardation factor of the compound using n-PrOH-water at ratio of 2:1 as solvent system by thin layer chromatography; assay type: physicochemical; conditions: buffer
Oryctolagus cuniculus [2] = species: Oryctolagus cuniculus; test: Agonist activity at angiotensin 2 receptor in rabbit aorta assessed as myotropic activity up to 1 uM/L relative to angiotensin-2; assay type: tissue-based
Outline: (§1)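 Spirally cut isolated rabbit aortic strips; contractile (myotropic) activity of each analogue tested up to a maximum dose level of 10^-6 M/L.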

[3] = Competitive antagonist at angiotensin 2 receptor in rabbit aorta assessed as rightward shift in angiotensin-2 dose response curve for myotropic activity; assay type: tissue-based, Oryctolagus cuniculus
Rattus norvegicus [4] = test: In vivo agonist activity at angiotensin 2 receptor in ganglion-blocked vagotomized rat assessed as pressor activity administered as single bolus dose relative to angiotensin-2; assay type: functional
Outline: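 Vagotomized, ganglion-blocked rats; analogue given as a single injection and pressor response expressed as percent of angiotensin II ([Asp1,Ile5]angiotensin II = 100).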

Oryctolagus cuniculus [5] = species: Oryctolagus cuniculus; test: Antagonist at angiotensin 2 receptor in rabbit aorta assessed as duration of action at 1 uM/L treated for 5 mins after angiotensin-2 challenge
Outline: (§2)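 Spirally cut rabbit aortic strips challenged with a standard 10^-9 M/L angiotensin II dose, then incubated with 10^-6 M/L analogue for 5 min; analogue washed out of the bath and angiotensin II response retested at 5, 30, 60, 120 and 180 min.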

Rattus norvegicus [6] = test: In vivo agonist activity at angiotensin 2 receptor in ganglion-blocked vagotomized rat assessed as rise in blood pressure at 250 ng/kg/min compound infused for 3 mins; assay type: functional
Rattus norvegicus [7] = test: In vivo non-competitive antagonist activity at angiotensin 2 receptor in ganglion-blocked vagotomized rat assessed as angiotensin-2 dose ratio at 250 ng/kg/min administered as an infusion; assay type: functional
Outline: (§3)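 Vagotomized, ganglion-blocked rats infused with analogue at 125 or 250 ng/kg/min; antagonism of angiotensin II pressor response expressed as dose ratio.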

[8] = Retardation factor of the compound using n-BuOH-pyridine-water at ratio of 65:35:35 as solvent system by thin layer chromatography; assay type: physicochemical; conditions: buffer
Rattus norvegicus [9] = test: In vivo agonist activity at angiotensin 2 receptor in ganglion-blocked vagotomized rat assessed as rise in blood pressure at 250 ng/kg/min compound infused for 10 mins; assay type: functional
Rattus norvegicus [10] = test: In vivo agonist activity at angiotensin 2 receptor in ganglion-blocked vagotomized rat assessed as rise in blood pressure at 250 ng/kg/min compound infused for 30 mins; assay type: functional
Outline: (§4)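 Vagotomized, ganglion-blocked rats given analogue by infusion (standard rate 250 ng/kg/min, some at 125 ng/kg/min); initial blood pressure rise recorded in mmHg over the 30-min infusion period.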

[11] = Retardation factor of the compound using n-BuOH-AcOH-water at ratio of 4:1:5 as solvent system by thin layer chromatography; assay type: physicochemical; conditions: buffer
[12] = Retardation factor of the compound using n-BuOH-pyridine-water at ratio of 65:35:65 as solvent system by thin layer chromatography; assay type: physicochemical; conditions: buffer
[13] = Retardation factor of the compound using n-BuOH-AcOH-water-pyridine at ratio of 30:6:24:20 as solvent system by thin layer chromatography; assay type: physicochemical; conditions: buffer
[14] = Retardation factor of the compound using n-BuOH-pyridine-water at ratio of 10:2:5 as solvent system by thin layer chromatography; assay type: physicochemical; conditions: buffer
Oryctolagus cuniculus [15] = species: Oryctolagus cuniculus; test: Non-competitive antagonist at angiotensin 2 receptor in rabbit aorta assessed as inhibition of angiotensin-2 induced myotropic activity at > 1 uM/L; assay type: tissue-based
Oryctolagus cuniculus [16] = species: Oryctolagus cuniculus; test: Reversal antagonistic activity at angiotensin 2 receptor in rabbit aorta assessed as inhibition of angiotensin-2 induced myotropic activity at 1 uM/L measured at 1 hr following drug wash-out; assay type: tissue-based; outline: as §2
Rattus norvegicus [17] = test: In vivo agonist activity at angiotensin 2 receptor in ganglion-blocked vagotomized rat assessed as rise in blood pressure at 125 ng/kg/min compound infused for 3 mins; assay type: functional
Rattus norvegicus [18] = test: In vivo non-competitive antagonist activity at angiotensin 2 receptor in ganglion-blocked vagotomized rat assessed as angiotensin-2 dose ratio at 125 ng/kg/min administered as an infusion; assay type: functional; outline: as §3
Rattus norvegicus [19] = test: In vivo agonist activity at angiotensin 2 receptor in ganglion-blocked vagotomized rat assessed as rise in blood pressure at 125 ng/kg/min compound infused for 30 mins; assay type: functional; outline: as §4
Rattus norvegicus [20] = test: In vivo agonist activity at angiotensin 2 receptor in ganglion-blocked vagotomized rat assessed as rise in blood pressure at 125 ng/kg/min compound infused for 10 mins; assay type: functional
[21] = Retardation factor of the compound using n-BuOH-AcOEt-AcOH-water at ratio of 1:1:1:1 as solvent system by thin layer chromatography; assay type: physicochemical; conditions: buffer
Oryctolagus cuniculus [22] = species: Oryctolagus cuniculus; test: Agonist activity at angiotensin 2 receptor in rabbit aorta assessed as myotropic activity relative to angiotensin-2; assay type: tissue-based; outline: as §1
Felis catus [23] = species: Felis catus; test: Agonist activity at angiotensin 2 receptor in cat adrenal medulla assessed as secretory activity relative to angiotensin-2; assay type: tissue-based
Felis catus [24] = species: Felis catus; test: Agonist activity at angiotensin 2 receptor in cat adrenal cortex assessed as secretory activity relative to angiotensin-2; assay type: tissue-based
[25] = Retardation factor of the compound using n-BuOH-AcOH-water at ratio of 4:1:1 as solvent system by thin layer chromatography; assay type: physicochemical; conditions: buffer

Row | TIME (Oryctolagus cuniculus [5]) | Rf [8] | Rf [11] | Rf [12] | Rf [13] | Rf [14] | SMILES | Activity (Oryctolagus cuniculus [2]) | pA2 [3] | Activity (Rattus norvegicus [4]) | Activity (Rattus norvegicus [6]) | Ratio (Rattus norvegicus [7]) | Activity (Rattus norvegicus [9]) | Activity (Rattus norvegicus [10]) | inhibition (Oryctolagus cuniculus [15]) | Activity (Rattus norvegicus [17]) | Ratio (Rattus norvegicus [18]) | Activity (Rattus norvegicus [19]) | also measured
1 | 1 h | 0.41 | 0.47 | 0.43 | 0.64 | 0.26 | CC[C@H](C)[C@H](NC(=O)[C@H](Cc1ccc(O)cc1)NC(=O)[C@@H](NC(=O)[C@H](CCCNC(=N)N)NC(=O)C(C)(C)N)C(C)C)C(=O)N[C@@H](Cc1cnc[nH]1)C(=O)N1CCC[C@H]1C(=O)NC(C)(C)C(=O)O | 0% | 7.22 | 0.24% | 5.16 mmHg | 3.4 | 8.5 mmHg | 14.33 mmHg | Active |  |  |  | Rf [1]: 0.83; inhibition (Oryctolagus cuniculus [16]): Active
2 | 2 h |  |  |  |  |  | CC[C@H](C)[C@H](NC(=O)[C@H](Cc1ccc(O)cc1)NC(=O)[C@@H](NC(=O)[C@H](CCCNC(=N)N)NC(=O)CNC)C(C)C)C(=O)N[C@@H](Cc1cnc[nH]1)C(=O)N1CCC[C@H]1C(=O)N[C@H](C(=O)O)[C@@H](C)OC | 0.5% | 8.76 | 0.48% | 13.82 mmHg | 62.52 | 15.88 mmHg | 15.06 mmHg | Active | 5.25 mmHg | 11.65 | 8.75 mmHg | 
3 | 2 h | 0.25 | 0.35 | 0.25 |  | 0.08 | CC[C@H](C)[C@H](NC(=O)[C@@H]1CCCN1C(=O)[C@H](Cc1c[nH]cn1)NC(=O)[C@@H](NC(=O)[C@H](Cc1ccc(O)cc1)NC(=O)[C@@H](NC(=O)[C@H](CCCN=C(N)N)NC(=O)CNC)C(C)C)[C@@H](C)OC)C(=O)O (H-[Sar]RVYT(Me)HPI-OH) | 0.1% | 9.5 | 1.01% | 19 mmHg | 50 | 18.83 mmHg | 18.5 mmHg | Active | 11 mmHg | 24.15 | 19.8 mmHg | Activity (Rattus norvegicus [20]): 16.82 mmHg
4 | 2 h | 0.18 | 0.28 |  | 0.47 |  | CNCC(=O)N[C@@H](CCCNC(=N)N)C(=O)N[C@H](C(=O)N[C@@H](Cc1ccc(O)cc1)C(=O)N[C@H](C(=O)N[C@@H](Cc1cnc[nH]1)C(=O)N1CCC[C@H]1C(=O)N[C@H](C(=O)O)[C@@H](C)OC)[C@@H](C)OC)C(C)C | 0% | 9.5 | 0.46% |  |  |  |  | Active | 8.33 mmHg | 32.73 | 14.5 mmHg | Activity (Rattus norvegicus [20]): 13 mmHg
5 | 2 h | 0.26 | 0.46 | 0.22 | 0.62 |  | CC[C@H](C)[C@H](NC(=O)[C@H](Cc1ccc(O)cc1)NC(=O)[C@@H](NC(=O)[C@H](CCCNC(=N)N)NC(=O)CNC)C(C)C)C(=O)N[C@@H](Cc1cnc[nH]1)C(=O)N1CCC[C@H]1C(=O)NC(C)(C)C(=O)O | 0% | 8.7 | 0.52% | 11 mmHg | 19.76 | 13.16 mmHg | 16.6 mmHg | Active |  |  |  | Rf [25]: 0.5

Continued, compound first:

Row | SMILES | TIME (Oryctolagus cuniculus [5]) | Rf [8] | Rf [11] | Rf [12] | Rf [13] | Rf [14] | Activity (Oryctolagus cuniculus [2]) | pA2 [3] | Activity (Rattus norvegicus [4]) | Activity (Rattus norvegicus [6]) | Ratio (Rattus norvegicus [7]) | Activity (Rattus norvegicus [9]) | Activity (Rattus norvegicus [10]) | inhibition (Oryctolagus cuniculus [15]) | Activity (Rattus norvegicus [17]) | Ratio (Rattus norvegicus [18]) | Activity (Rattus norvegicus [19]) | also measured
6 | CC[C@H](C)[C@H](NC(=O)[C@@H]1CCCN1C(=O)[C@H](Cc1c[nH]cn1)NC(=O)[C@@H](NC(=O)[C@H](Cc1ccc(O)cc1)NC(=O)[C@@H](NC(=O)[C@H](CCCN=C(N)N)NC(=O)CNC)C(C)C)[C@@H](C)CC)C(=O)O | 2 h |  |  |  |  |  | 1% | 9.17 | 1% | 17.81 mmHg | 27.79 | 18.27 mmHg | 14.81 mmHg | Active |  |  |  | 
7 | CC[C@H](C)[C@H](NC(=O)[C@H](Cc1ccc(O)cc1)NC(=O)[C@@H](NC(=O)[C@H](CCCN=C(N)N)NC(=O)CNC)C(C)C)C(=O)N[C@@H](Cc1c[nH]cn1)C(=O)N1CCC[C@H]1C(=O)N[C@@H](C)C(=O)O | 2 h |  |  |  |  |  | 0.5% | 8.61 |  | 15.11 mmHg | 7.92 | 16.88 mmHg | 17.44 mmHg | Active |  |  |  | 
8 | CC[C@H](C)[C@H](NC(=O)[C@H](Cc1ccc(O)cc1)NC(=O)[C@@H](NC(=O)CN(C)C(=O)CNC)C(C)C)C(=O)N[C@@H](Cc1c[nH]cn1)C(=O)N1CCC[C@H]1C(=O)N[C@H](C(=O)O)[C@@H](C)O (H-[Sar][Sar]VYIHPT-OH) | 3 h | 0.43 | 0.46 |  | 0.63 | 0.24 | 0% | 8.78 | 0% | 3.16 mmHg | 1.93 | 7 mmHg | 11.66 mmHg | Active |  |  |  | Rf [1]: 0.76; Rf [21]: 0.75
9 | CC[C@H](C)[C@H](NC(=O)[C@H](Cc1ccc(O)cc1)NC(=O)[C@@H](NC(=O)[C@H](CCCN=C(N)N)NC(=O)CNC)C(C)C)C(=O)N[C@@H](Cc1c[nH]cn1)C(=O)N1CCC[C@H]1C(=O)N[C@H](C(=O)O)[C@@H](C)O (H-[Sar]RVYIHPT-OH) | 2 h |  |  |  |  |  | 0.5% | 8.79 | 0.6% | 9.46 mmHg | 26.91 | 9.66 mmHg | 9.2 mmHg | Active |  |  |  | Activity (Oryctolagus cuniculus [22]): 0.5%; Activity (Felis catus [23]): 0.1%; Activity (Felis catus [24]): 1%
